Measurements as given in ChEMBL document CHEMBL3352181, “Novel phenyl and pyridyl substituted derivatives of isoindolines: Synthesis, antitumor activity and DNA binding features” (Eur J Med Chem, 2014).
Active and inactive are the calls of the source. No cut-off for these calls is given here.

Experiments:
[1] = system: HeLa; assay: Antiproliferative activity against human HeLa cells assessed as inhibition of cell proliferation after 72 hrs by MTT assay; format: functional, cell-based
Procedure, shortened: (§1)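 Cells grown as monolayers in DMEM with 10% FBS, 2 mM L-glutamine, penicillin/streptomycin, 37 °C, 5% CO2. Seeded at 5000/well on day 0. Compounds added after 24 h as five serial dilutions (0,01 to 100 µM), DMSO ≤0.1%, then 72 h. MTT read-out converted to percentage growth. IC50 by linear regression; quadruplicates in three experiments.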

[2] = system: HepG2; assay: Antiproliferative activity against human HepG2 cells assessed as inhibition of cell proliferation after 72 hrs by MTT assay; format: functional, cell-based; procedure, shortened: as §1
[3] = system: HepG2; assay: Induction of cell cycle arrest on human HepG2 cells assessed as accumulation at G2/M phase at 10 uM after 48 hrs by propidium iodide staining based flow cytometry (reference value: 31.1 +/- 0.4%); format: functional
[4] = system: MCF7; assay: Antiproliferative activity against human MCF7 cells assessed as inhibition of cell proliferation after 72 hrs by MTT assay; format: functional, cell-based; procedure, shortened: as §1
[5] = system: HepG2; assay: Induction of cell cycle arrest on human HepG2 cells assessed as accumulation at subG1 phase at 25 uM after 48 hrs by propidium iodide staining based flow cytometry (reference value: 1.9%); format: functional
Procedure, shortened: (§2)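 HepG2 or SW620 cells were seeded at 25000 per well. After 24 h they were treated, then harvested 24 or 48 h later. Attached cells were trypsinized, pooled with floating cells, PBS-washed and fixed in 70% ethanol. Cells were stained with PI 1 µg/mL plus RNase A 0.2 µg/mL, and 10 000 events were acquired by flow cytometry. Phase percentages come from DNA histograms, in duplicate, with ANOVA at p < 0.05.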

[6] = system: HepG2; assay: Induction of cell cycle arrest on human HepG2 cells assessed as accumulation at S phase at 25 uM after 24 hrs by propidium iodide staining based flow cytometry (reference value: 12.0 +/- 10.2%); format: functional; procedure, shortened: as §2
[7] = system: HepG2; assay: Induction of apoptosis in human HepG2 cells assessed as enlarged cells level at 25 uM after 24 hrs by Annexin V-Fluos staining based fluorescent microscopy; format: functional, cell-based
Procedure, shortened: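 Cells seeded on chamber slides at 4000 per well and treated 24 h (HepG2 at 25 or 50 µM; SW620 at 50 µM). Incubated 15 min with Annexin V-Fluos reagent plus propidium iodide, washed in PBS, and examined by fluorescence microscopy for morphology and labelling.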

[8] = system: HepG2; assay: Induction of cell cycle arrest on human HepG2 cells assessed as accumulation at G1 phase at 25 uM after 24 hrs by propidium iodide staining based flow cytometry (reference value: 61.4 +/- 2.0%); format: functional
[9] = system: HepG2; assay: Induction of cell cycle arrest on human HepG2 cells assessed as accumulation at G2/M phase at 10 uM after 24 hrs by propidium iodide staining based flow cytometry (reference value: 26.6 +/- 12.2%); format: functional
[10] = system: HepG2; assay: Induction of cell cycle arrest on human HepG2 cells assessed as accumulation at G2/M phase at 25 uM after 24 hrs by propidium iodide staining based flow cytometry (reference value: 26.6 +/- 12.2%); format: functional
[11] = system: HepG2; assay: Induction of cell cycle arrest on human HepG2 cells assessed as accumulation at G2/M phase at 25 uM after 48 hrs by propidium iodide staining based flow cytometry (reference value: 31.1 +/- 0.4%); format: functional
[12] = system: HepG2; assay: Induction of cell cycle arrest on human HepG2 cells assessed as accumulation at subG1 phase at 10 uM after 24 hrs by propidium iodide staining based flow cytometry (reference value: 4.8 +/- 0.6%); format: functional; procedure, shortened: as §2
[13] = system: HepG2; assay: Induction of cell cycle arrest on human HepG2 cells assessed as accumulation at S phase at 25 uM after 48 hrs by propidium iodide staining based flow cytometry (reference value: 6.8 +/- 5.3%); format: functional; procedure, shortened: as §2
[14] = system: HepG2; assay: Induction of cell cycle arrest on human HepG2 cells assessed as accumulation at subG1 phase at 10 uM after 48 hrs by propidium iodide staining based flow cytometry (reference value: 1.9%); format: functional; procedure, shortened: as §2
[15] = system: HepG2; assay: Induction of cell cycle arrest on human HepG2 cells assessed as accumulation at G1 phase at 25 uM after 48 hrs by propidium iodide staining based flow cytometry (reference value: 62.1 +/- 4.9%); format: functional
[16] = system: HepG2; assay: Induction of cell cycle arrest on human HepG2 cells assessed as accumulation at subG1 phase at 25 uM after 24 hrs by propidium iodide staining based flow cytometry (reference value: 4.8 +/- 0.6%); format: functional; procedure, shortened: as §2
[17] = system: HepG2; assay: Induction of cell cycle arrest on human HepG2 cells assessed as accumulation at S phase at 10 uM after 24 hrs by propidium iodide staining based flow cytometry (reference value: 12.0 +/- 10.2%); format: functional
[18] = system: HepG2; assay: Induction of cell cycle arrest on human HepG2 cells assessed as accumulation at S phase at 10 uM after 48 hrs by propidium iodide staining based flow cytometry (reference value: 6.8 +/- 5.3%); format: functional
[19] = system: BJ; assay: Antiproliferative activity against human BJ cells assessed as inhibition of cell proliferation after 72 hrs by MTT assay; format: cell-based; conditions: 72 h; procedure, shortened: as §1
[20] = system: SW-620; assay: (§3) Antiproliferative activity against human SW620 cells assessed as inhibition of cell proliferation after 72 hrs by MTT assay; format: functional, cell-based; procedure, shortened: as §1
[21] = as §3; format: functional, cell-based, SW-620; conditions: Homo sapiens, SW-620, 72 h; procedure, shortened: as §1
[22] = system: HepG2; assay: Induction of cell cycle arrest on human HepG2 cells assessed as accumulation at G1 phase at 10 uM after 24 hrs by propidium iodide staining based flow cytometry (reference value: 61.4 +/- 2.0%); format: functional
[23] = molecular target: T1, DNA topoisomerase 1 (Homo sapiens) (UniProt P11387); assay: Inhibition of human topoisomerase 1 assessed as topoisomerase poison activity by measuring generation of open circular DNA using supercoiled pUC19 DNA at 5 to 50 uM by agarose gel electrophoresis
T1 sequence (whole entry): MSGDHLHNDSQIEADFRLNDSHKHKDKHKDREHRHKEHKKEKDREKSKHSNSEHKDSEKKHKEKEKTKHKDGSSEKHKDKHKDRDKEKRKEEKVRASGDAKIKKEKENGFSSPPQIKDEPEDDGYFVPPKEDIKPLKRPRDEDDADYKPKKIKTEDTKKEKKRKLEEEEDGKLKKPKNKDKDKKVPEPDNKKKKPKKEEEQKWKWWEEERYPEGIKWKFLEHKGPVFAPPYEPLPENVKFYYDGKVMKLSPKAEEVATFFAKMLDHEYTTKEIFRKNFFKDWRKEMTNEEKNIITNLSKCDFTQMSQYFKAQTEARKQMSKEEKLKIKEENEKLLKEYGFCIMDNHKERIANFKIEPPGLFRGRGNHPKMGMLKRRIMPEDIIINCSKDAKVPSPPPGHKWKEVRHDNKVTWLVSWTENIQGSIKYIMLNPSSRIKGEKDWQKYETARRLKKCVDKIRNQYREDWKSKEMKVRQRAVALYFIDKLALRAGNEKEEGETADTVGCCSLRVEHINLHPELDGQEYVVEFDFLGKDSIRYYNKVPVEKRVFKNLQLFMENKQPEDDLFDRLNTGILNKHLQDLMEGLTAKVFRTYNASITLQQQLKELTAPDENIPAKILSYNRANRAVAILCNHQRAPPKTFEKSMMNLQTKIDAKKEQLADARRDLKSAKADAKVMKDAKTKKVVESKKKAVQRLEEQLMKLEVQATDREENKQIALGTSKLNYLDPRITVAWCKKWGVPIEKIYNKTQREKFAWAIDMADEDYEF
Procedure, shortened: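 Supercoiled pUC19 plasmid was incubated with human topoisomerase I and graded compound concentrations. Reactions were stopped with SDS and proteinase K. DNA forms were resolved on 1% agarose in TBE (2 h, 120 V), post-stained with ethidium bromide and photographed under UV. Poisoning was read as appearance of nicked DNA, with camptothecin as the positive control.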

[24] = system: HepG2; assay: Induction of cell cycle arrest on human HepG2 cells assessed as accumulation at G1 phase at 10 uM after 48 hrs by propidium iodide staining based flow cytometry (reference value: 62.1 +/- 4.9%); format: functional

**Q.** For N#Cc1ccc(/N=C2\c3ccccc3CN2c2ccc(C#N)cc2)cc1, which inhibition [1] is on record?
**A.** Its inhibition is “Dose-dependent effect”.

**Q.** What about the IC50 ([1]; Homo sapiens, HeLa, 72 h) of the same molecule?
**A.** Its IC50 is 50 µM.

**Q.** And the inhibition [2]?
**A.** The inhibition was “Dose-dependent effect”.

**Q.** What about the IC50 ([2]; HepG2, 72 h) of the same molecule?
**A.** The IC50 was 4.68 µM.

**Q.** What about the Activity [3] of the same molecule?
**A.** Its Activity is 100%.

**Q.** What about the inhibition [4] of the same molecule?
**A.** Its inhibition is “Dose-dependent effect”.

**Q.** And the IC50 ([4]; Homo sapiens, MCF7, 72 h)?
**A.** Its IC50 is 46.1 µM.

**Q.** And the Activity [5]?
**A.** The Activity was 5.7%.

**Q.** And the Activity [6]?
**A.** Its Activity is 16.8%.

**Q.** What about the Activity [7] of the same molecule?
**A.** Its Activity is “Active”.

**Q.** And the Activity [8]?
**A.** The Activity was 45.9%.

**Q.** What about the Activity [9] of the same molecule?
**A.** Its Activity is 19.2%.

**Q.** What about the Activity [10] of the same molecule?
**A.** Its Activity is 37.3%.

**Q.** And the Activity [11]?
**A.** Its Activity is 100%.

**Q.** What about the Activity [12] of the same molecule?
**A.** The Activity was 13.3%.

**Q.** And the Activity [13]?
**A.** The Activity was 0%.

**Q.** And the Activity [14]?
**A.** The Activity was 5.2%.

**Q.** And the Activity [15]?
**A.** Its Activity is 0%.

**Q.** What about the Activity [16] of the same molecule?
**A.** The Activity was 15.7%.

**Q.** And the Activity [17]?
**A.** Its Activity is 26.7%.

**Q.** And the Activity [18]?
**A.** Its Activity is 0%.

**Q.** What about the IC50 ([19]; Homo sapiens, BJ) of the same molecule?
**A.** Its IC50 is 75.2 µM.

**Q.** What about the “inhibition (INH)” value ([19]; human, bj) of the same molecule?
**A.** Its value is “Dose-dependent effect”.

**Q.** What about the inhibition [20] of the same molecule?
**A.** Its inhibition is “Dose-dependent effect”.

**Q.** And the IC50 [21]?
**A.** Its IC50 is 77.2 µM.

**Q.** And the Activity [22]?
**A.** The Activity was 54.1%.

**Q.** What about the inhibition [23] of the same molecule?
**A.** The inhibition was “inactive”.

**Q.** What about the Activity [24] of the same molecule?
**A.** The Activity was 0%.
